Reference: ChEMBL document CHEMBL4049421, “Design, Synthesis, and Pharmacological Characterization of N-(4-(2 (6,7-Dimethoxy-3,4-dihydroisoquinolin-2(1H)yl)ethyl)phenyl)quinazolin-4-amine Derivatives: Novel Inhibitors Reversing P-Glycoprotein-Mediated Multidrug Resistance” (J Med Chem, 2017)
Activity calls are given as the source filed them. The calls are words filed in the database; no cut-off is given here.

How the values were obtained:
Homo sapiens [1] = species on record: Homo sapiens; test: Inhibition of P-gp in human K562/A02 cells assessed as potentiation of doxorubicin-induced cytotoxicity by measuring fold reduction in doxorubicin IC50 at 1.0 uM after 48 hrs by MTT assay relative to doxorubicin alone; assay type: cell-based
Procedure, shortened: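 K562/A02 cells (1×10^4 cells per well) were exposed to a DOX concentration series, alone or with modulator at 1.0 μM, for 48 h. Viability was read by MTT at 490 nm. Reversal fold = DOX IC50 without inhibitor / DOX IC50 with inhibitor, mean ± SD of three tests.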

[2] = Cytotoxicity against human K562 cells assessed as cell viability at 1.0 uM after 48 hrs by MTT assay (reference value: >99%); assay type: cell-based; conditions: read-out: Activity
[3] = Cytotoxicity against human K562/A02 cells assessed as cell viability at 1.0 uM after 48 hrs by MTT assay (reference value: >99%); assay type: cell-based; conditions: read-out: Activity
K562 [4] = test: Antiproliferative activity against human K562 cells assessed as cell viability at 5.0 uM after 48 hrs by MTT assay (reference value: >99%); assay type: functional; conditions: K562, 48 h, read-out: Activity
K562 [5] = test: Cytotoxicity against human K562 cells assessed as reduction in cell viability after 48 hrs by MTT assay; assay type: functional, cell-based; conditions: K562, 48 h
Procedure, shortened: (§1)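 MTT assay on HUVEC, K562 or K562/A02 cells seeded at 1×10^4 cells per well, using serial compound concentrations. Formazan was dissolved in DMSO and read at 490 nm. IC50 was obtained from log dose–response curves, mean ± SD of three independent tests.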

[6] = Elimination half life in Sprague-Dawley rat at 10 mg/kg, iv by LC-MS/MS analysis; assay type: ADME, organism-based; conditions: in vivo, read-out: beta t1/2 (converted)
K562/A02 [7] = test: Cytotoxicity against human K562/A02 cells assessed as reduction in cell viability after 48 hrs by MTT assay; assay type: functional, cell-based; conditions: K562/A02, 48 h; procedure, shortened: as §1
HUVEC = test: Cytotoxicity against HUVEC assessed as reduction in cell viability after 48 hrs by MTT assay; assay type: cell-based; conditions: Homo sapiens; procedure, shortened: as §1
K562/A02 [8] = test: Antiproliferative activity against human K562/A02 cells assessed as cell viability at 5.0 uM after 48 hrs by MTT assay (reference value: >99%); assay type: functional; conditions: K562/A02, 48 h, read-out: Activity
[9] = Selective ratio of IC50 for human K562/A02 cells to IC50 for human K562 cells; assay type: functional
Homo sapiens [10] = species on record: Homo sapiens; test: Inhibition of P-gp mediated efflux in human K562/A02 cells assessed as intracellular Rh123 accumulation at 1.0 uM measure up to 90 mins by flow cytometric analysis; assay type: cell-based
Procedure, shortened: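 K562/A02 cells were loaded with 5 μM Rh123 for 90 min at 37 °C and washed three times. They were then incubated with or without modulator at 37 °C for 5, 10, 25, 30, 60 and 90 min. Retained Rh123 MFI per 10000 cells was measured by flow cytometry. 0.1% DMSO negative control, n = 3.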

Rattus norvegicus = test: Effect on plasma concentration of doxorubicin in Sprague-Dawley rat at 5 mg/kg, iv co-administered with doxorubicin measured after 8 hrs by LC-MS/MS analysis; assay type: ADME, organism-based; conditions: in vivo
Procedure, shortened: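 Male SD rats received DOX 10 mg/kg i.v. alone or with modulator 5 mg/kg i.v. Orbital blood was taken at 5 min to 8 h. Plasma DOX was measured by LC-MS/MS with DNR (0.5 μg/mL) as internal standard. Mean ± SD, n = 3.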

Homo sapiens [11] = species on record: Homo sapiens; test: Inhibition of ATPase activity in human P-gp membrane fraction at 0.5 uM in presence of ATP after 1 hr by luciferase […]; assay type: cell membranes
Procedure, shortened: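 Human P-gp membrane fraction (~25 μg) was incubated with compound at 0.5, 5.0 or 50.0 μM in 0.5% DMSO, with a 100 μM sodium vanadate reference. Reaction was started with 5.0 mM MgATP, 1 h at 37 °C. Remaining ATP was read by luciferase luminescence after 20 min at room temperature, relative to vanadate. n = 3.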

Homo sapiens [12] = species on record: Homo sapiens; test: Inhibition of P-gp in human K562/A02 cells assessed as accumulation of doxorubicin at 0.1 uM to 5.0 uM after 150 mins by fluorescence spectrophotometric analysis; assay type: cell-based
Procedure, shortened: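 K562/A02 cells (4×10^5) were incubated 150 min at 37 °C with 20.0 μM DOX plus modulator at various concentrations, with 0.1% DMSO as negative control. Cells were washed with cold PBS and lysed in HCl/Triton X-100/isopropanol. DOX fluorescence was read at ex 460 / em 587 nm. Mean ± SD, n = 3.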

[13] = Inhibition of CYP3A4 in rat liver microsomes assessed as decrease in 6beta-OH testosterone levels using testosterone as substrate by HPLC analysis; assay type: ADME
Procedure, shortened: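 Rat liver microsomes were isolated by differential centrifugation, with protein measured by Bradford assay. They were incubated with testosterone, without or with inhibitor at 2.5, 5.0, 10.0, 20.0 and 40.0 μM; ketoconazole was the reference inhibitor. 6β-OH testosterone was quantified by C18 reverse-phase HPLC (water/acetonitrile gradient, 35 °C, 1.0 mL/min, UV 254 nm). Mean ± SD, three independent experiments.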

[14] = Cytotoxicity against human K562/A02 cells assessed as cell viability at 5.0 uM after 48 hrs by MTT assay (reference value: >99%); assay type: cell-based; conditions: read-out: Activity
Homo sapiens [15] = species on record: Homo sapiens; conditions: 5 uM
Homo sapiens [16] = species on record: Homo sapiens; conditions: 5 uM; remark: listed apart in the source
Homo sapiens [17] = species on record: Homo sapiens; conditions: 5.0 uM
in vitro = conditions: human, K562 cells

| Compound | fold change (FC) (Homo sapiens [1]) | viability at 48 h, 1 µM [2] | viability at 48 h, 1 µM [3] | further results |
| --- | --- | --- | --- | --- |
| COc1cc2c(cc1OC)CN(CCc1ccc(Nc3nc(-c4ccc5c(c4)OCO5)nc4ccccc34)cc1)CC2 | 15.5 | 91.4% | 89.2% |  |
| COc1ccc(-c2nc(Nc3ccc(CCN4CCc5cc(OC)c(OC)cc5C4)cc3)c3ccccc3n2)cc1 | 7.9 | > 99% | 85.2% |  |
| COc1cccc2c1C(=O)c1c(O)c3c(c(O)c1C2=O)C[C@@](O)(C(=O)CO)C[C@@H]3O[C@H]1C[C@H](N)[C@H](O)[C@H](C)O1 [DOXORUBICIN] |  |  |  | viability at 5 µM (K562 [4]): 8.8%; IC50 (K562 [5]): 0.62 µM; half-life [6]: 1.6 h; IC50 (K562/A02 [7]): 89.8 µM; IC50 (HUVEC): 8.65 µM; viability at 5 µM (K562/A02 [8]): 96.4%; Ratio IC50 [9]: 144.8 |
| COc1cc2c(cc1OC)CN(CCc1ccc(Nc3nc(-c4ccccc4)nc4cc(OC)c(OC)cc34)cc1)CC2 | 10.1 | > 99% | 97.3% |  |
| COc1cc2c(cc1OC)CN(CCc1ccc(Nc3nc(-c4ccccc4)nc4ccccc34)cc1)CC2 | 7.7 | 98.7% | > 99% |  |
| COc1cc2c(cc1OC)CN(CCc1ccc(Nc3nc(-c4cccc(C)c4)nc4ccccc34)cc1)CC2 | 8.9 | 92.9% | 92.1% |  |
| COc1cc2c(cc1OC)CN(CCc1ccc(Nc3nc(-c4ccc5ccccc5n4)nc4ccccc34)cc1)CC2 | 2.6 | > 99% | 92.1% |  |
| COc1cc2c(cc1OC)CN(CCc1ccc(Nc3nc(-c4ccc(Cl)cc4)nc4ccccc34)cc1)CC2 | 6 | > 99% | > 99% |  |
| COc1ccc(C(=O)Nc2ccccc2C(=O)Nc2ccc(CCN3CCc4cc(OC)c(OC)cc4C3)cc2)cc1OC | 18.6 | 97.5% | > 99% | inhibition (Homo sapiens [10]): Active; Activity (Rattus norvegicus): Non-Toxic; inhibition (Homo sapiens [11]): Active; inhibition (Homo sapiens [12]): Active |
| COc1ccc(-c2nc(Nc3ccc(CCN4CCc5cc(OC)c(OC)cc5C4)cc3)c3ccccc3n2)cc1OC | 17.2 | 95.1% | > 99% |  |
| CC(=O)N1CCN(c2ccc(OCC3COC(Cn4ccnc4)(c4ccc(Cl)cc4Cl)O3)cc2)CC1 (configuration not stated) [KETOCONAZOLE] |  |  |  | inhibition (INH) [13]: Dose-dependent effect |
| COc1cc2c(cc1OC)CN(CCc1ccc(Nc3nc(-c4ccccc4)nc4cc(Cl)ccc34)cc1)CC2 | 8.2 | > 99% | 95.3% |  |
| COc1cc2c(cc1OC)CN(CCc1ccc(Nc3nc(-c4ccc(C)cc4)nc4ccccc34)cc1)CC2 | 7.5 | 93.4% | 94.2% |  |
| COc1cc2c(cc1OC)CN(CCc1ccc(Nc3nc(-c4ccc(F)cc4)nc4ccccc34)cc1)CC2 | 3.3 | > 99% | > 99% |  |
| COc1cc2c(cc1OC)CN(CCc1ccc(Nc3nc(-c4ccc([N+](=O)[O-])cc4)nc4ccccc34)cc1)CC2 | 3 | 94.7% | > 99% |  |
| COc1cccc(-c2nc(Nc3ccc(CCN4CCc5cc(OC)c(OC)cc5C4)cc3)c3ccccc3n2)c1 | 14.6 | > 99% | > 99% |  |
| COc1cc2c(cc1OC)CN(CCc1ccc(Nc3nc(-c4ccccc4OC)nc4ccccc34)cc1)CC2 | 10.9 | > 99% | > 99% |  |
| COc1cc2c(cc1OC)CN(CCc1ccc(Nc3nc(-c4cccc([N+](=O)[O-])c4)nc4ccccc34)cc1)CC2 | 13.4 | > 99% | > 99% |  |
| COc1cc2c(cc1OC)CN(CCc1ccc(Nc3nc(-c4cccnc4)nc4ccccc34)cc1)CC2 | 5.9 | > 99% | 97.9% |  |
| COc1cc2c(cc1OC)CN(CCc1ccc(Nc3nc(-c4ccc(C(C)(C)C)cc4)nc4ccccc34)cc1)CC2 | 1.9 | > 99% | 91.3% |  |
| COc1ccc(CCN(C)CCCC(C#N)(c2ccc(OC)c(OC)c2)C(C)C)cc1OC (configuration not stated) |  |  |  | viability at 48 h, 5 µM [14]: 88.3%; inhibition (Homo sapiens [15]): Active; inhibition (Homo sapiens [16]): inactive; inhibition (Homo sapiens [17]): Active; Activity (Rattus norvegicus): Toxic; viability at 48 h, 5 µM (in vitro): > 99% |
